Published values from different studies.
Lines come from different studies, so protocols differ.

| SMILES | cell line | test | setting | endpoint | value |
| --- | --- | --- | --- | --- | --- |
| Cc1c2ccncc2c(C)c2c1[nH]c1ccccc12 | KB | cell growth or viability, MTT | 72 h | IC50 | 0.22 µg/mL |
| COc1cc2[nH]c(C)c(-c3ccc(N(C)C)cc3)c(=O)c2cc1Cl | J774 | cell growth or viability | – | EC50 | > 29.2 µM |
| CCCCOC(=O)[C@H]1O[C@@H](O[C@H]2CC[C@]3(C)[C@H]4CC=C5[C@@H]6CC(C)(C)CC[C@]6(C(=O)O[C@@H]6O[C@H](CO)[C@@H](O)[C@H](O)[C@H]6O)CC[C@@]5(C)[C@]4(C)CC[C@H]3C2(C)C)[C@H](O[C@@H]2OC[C@@H](O)[C@H](O)[C@H]2O)[C@@H](O)[C@@H]1O | human Neutrophil | elastase release, inhibitor | – | IC50 | > 30 µM |
| N.N.[Cl][Pt][Cl] | Hs 683 | cell growth or viability, MTT | – | IC50 | 1.12 µM |
| O=C(O)c1cnn(-c2ccccc2)c1OCCCc1c[nH]c2ccccc12 | HFF | cell growth or viability | 200 µM, 96 h | inhibition | < 50% |
| Cl.O[C@]12C=C(c3nccc4c3[nH]c3ccccc34)[C@@H]3CCN(CCCC/C=C\CC1)C[C@@]31C[C@@H]3/C=C\CCCCN3[C@H]12 | KB | cell growth or viability, neutral red | 48 h | IC50 | 0.38 µg/mL |
| CC1=CC(=O)c2c(O)cccc2C1=O | NCI-H226 | cell growth or viability, SRB | – | IC50 | 3.03 µM |
| COC(=O)[C@H]1O[C@@H](O[C@H]2CC[C@]3(C)[C@H]4CC=C5[C@@H]6CC(C)(C)CC[C@]6(C(=O)O[C@@H]6O[C@H](CO)[C@@H](O)[C@H](O)[C@H]6O)CC[C@@]5(C)[C@]4(C)CC[C@H]3C2(C)C)[C@H](O)[C@@H](O)[C@@H]1O[C@@H]1O[C@@H](CO)[C@H](O)[C@H]1O | human Neutrophil | elastase release, inhibitor | – | IC50 | > 30 µM |
| COc1ccc2[nH]cc(CCNc3nccc(Nc4cccc5c4ccn5C)n3)c2c1 | U-937 | cell growth or viability, fluorescence | 72 h | IC50 | 0.008 µM |
| COc1cccc2c1C(=O)c1c(O)c3c(c(O)c1C2=O)C[C@@](O)(C(=O)CO)C[C@@H]3O[C@H]1C[C@H](N)[C@H](O)[C@H](C)O1 | KB | cell growth or viability | 48 h | IC50 | 1.4 µg/mL |
